Assay outcomes as filed in PubChem BioAssay.
APJ antag: antagonists of human apelin receptor APJ, primary screen, CHO-K1 cells, beta-arrestin complementation, luminescence | P35414 | inhibition, % at 20 µM | 330,000 tested, 0.32% active;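 active = inhibition above about 40% at 20 µM, limit read from the data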;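 also: cells challenged with 10 nM apelin-13 agonist together with compound; plate controls were apelin-13 plus DMSO wells for no effect and DMSO wells lacking apelin-13 for full effect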
B2AR ag: beta2AR agonists driving receptor internalization, primary screen, cell-based, FAP fluorogen, flow cytometry; Am2.2-beta2AR cells; AID 504454, 2011; 340,000 tested, 0.43% active; response, % (no concentration beside the values);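 active = response above a set limit, near 3 SD of response in nonfluorescent compounds, cut at about 42% in these data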
APJ agonist: agonists of human apelin receptor APJ, primary screen, CHO-K1 cells, PathHunter beta-arrestin, luminescence; P35414; 0% DMSO wells, 100% apelin; activation, % at 20 µM; 330,000 tested, 0.11% active; AID 2520, 2010;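 active = activation more than six SD over the plate average, tested at 20 µM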;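 also: 0% = DMSO alone and 100% = apelin-13 at 10 nM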
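assay system = CHO-K1 APJ beta-arrestin complementation cell line | input = cell density 1000 per well | dosing = compound 20 µM once, DMSO 1% | timing = compound 90 min 25 °C, reagent 1 h | measured by = luminescence from split beta-galactosidase complementation, Galacton Star/Emerald II substrate | read-out basis = APJ agonist activity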
EBI2 antag: EBI2 receptor antagonists, beta-arrestin recruitment, primary screen, cell-based, luminescence, 7a,25-OHC stimulation, uHTS | 360,000 tested, 0.81% active | 7a,25-OHC stimulated | G-protein coupled receptor 183 (Homo sapiens), P32249 | AID 651636, 2012 | inhibition, % at 5 µM; in the data active = inhibition above about 38%;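 also: enzyme fragment complementation signal reports receptor beta-arrestin coupling in cells; 0% = agonist plus DMSO wells and 100% = wells without agonist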
CCR6 antag: CCR6 receptor antagonists, primary screen, cell-based, CHO-K1, luminescence, beta-arrestin, uHTS | C-C chemokine receptor type 6 (Homo sapiens), P51684 | CHO-K1 CCR6 PathHunter beta-arrestin, CCL20-stimulated | inhibition, % at 20 µM | 340,000 tested, 0.49% active | AID 493098, 2011;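 active = compounds whose inhibition of the agonist-driven luminescence signal at 20 µM reaches about 50%, limit read from the data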;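 also: cells stimulated with CCL20 at 14 nM final; plate controls were DMSO with CCL20 for no effect and DMSO without agonist for full effect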
Target sequence (P51684 whole entry, looked up): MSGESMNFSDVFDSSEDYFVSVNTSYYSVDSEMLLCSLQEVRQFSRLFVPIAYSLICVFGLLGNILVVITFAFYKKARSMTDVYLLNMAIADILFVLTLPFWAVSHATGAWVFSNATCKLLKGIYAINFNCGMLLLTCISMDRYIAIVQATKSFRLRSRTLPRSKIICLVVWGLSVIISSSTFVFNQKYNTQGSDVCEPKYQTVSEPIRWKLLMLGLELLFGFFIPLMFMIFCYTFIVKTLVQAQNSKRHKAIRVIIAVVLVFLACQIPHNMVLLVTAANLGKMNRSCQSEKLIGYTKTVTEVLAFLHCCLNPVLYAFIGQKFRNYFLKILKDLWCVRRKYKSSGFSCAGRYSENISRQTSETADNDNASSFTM
CXCR6 block: CXCR6 receptor inhibitors, primary screen, cell-based, beta-arrestin, luminescence, CHO-K1 PathHunter, 1536-well; C-X-C chemokine receptor type 6 (Homo sapiens), O00574; inhibition, % at 20 µM; 360,000 tested, 0.36% active; in the data active = inhibition above about 34%, passing the limit was not always enough;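 also: antagonist mode with CXCL16 agonist at 10 nM final; 0% = 10 nM CXCL16 with DMSO and 100% = unstimulated wells without agonist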
Beta2AR ag CP1: beta2AR agonists via receptor internalization, confirmation, cell-based, FAP fluorogen, flow cytometry, single point, cherry pick 1; Am2.2-beta2AR cells, FAP surface receptor; hits give low values; percent response (surface receptor), % at 10 µM; 1,100 tested, 25% active; shares compounds with B2AR ag;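 active = surface receptor percent response at or below 58%, roughly 3 SD from nonfluorescent compounds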
FAP fluor counter: fluorescence artifact in beta-2AR agonist FAP counterscreen | 1,100 tested, under 10 active | shares compounds with B2AR ag | Am2.2 cells, FAP fluorogen flow cytometry; hits give low values | calls only at 10 µM;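 active = percent response below a set limit in fluorescence channel 1 and below 50% in channel 8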
* marks the source's active call; other numbers are inactive results; i = inactive; nt = no result shown. Most compounds without a hit are left out; they make up all but 1.8% or so of the library.

SMILES	APJ antag	B2AR ag	APJ agonist	EBI2 antag	CCR6 antag	CXCR6 block	Beta2AR ag CP1	FAP fluor counter
c1cc2c(cc1C1CCCCC1)c1c3n2CCCNC3CCC1 (centres undefined)	-4	44*	0	-17	71*	4	101	i
CCOC(=O)c1[nH]c(=S)n(Cc2ccccc2)c1C(=O)OCC	nt	43*	nt	4	10	0	122	i
CCN(Cc1ccccc1)c1ccc(/C=N/NS(=O)(=O)c2ccc(C)c([N+](=O)[O-])c2)cc1	-6	14	-3	3	12	9	nt	nt
CCOc1cc(CNc2ccc3c(c2)OCCO3)cc(Br)c1OC	10	46*	-3	1	15	1	87	i
COc1ccc(CNC(=O)CN(C(=O)c2snc(C(N)=O)c2N)c2ccc(F)cc2)cc1	-10	47*	1	3	9	9	87	i
COc1ccc(C)cc1N(CC(=O)Nc1ccc(S(=O)(=O)N2CCCC2)cc1)S(C)(=O)=O	-7	10	4	-3	0	-1	nt	nt
COc1cc(C(=O)Nc2nc3ccccc3s2)ccc1OCc1c(C)noc1C	-40	53*	2	0	-12	1	108	i
O=C(N/C(=C/c1ccc(Cl)cc1)c1nc2ccccc2[nH]1)c1ccco1	8	-2	0	0	6	-2	nt	nt
COc1ccccc1OCCNc1ccc(S(=O)(=O)N2CCCC2)cn1	15	-4	0	3	-1	11	nt	nt
C[C@@H](NC(=O)[C@@H]1Cc2ccccc2CN1C(=O)OC(C)(C)C)C(=O)NCc1ccco1	14	15	0	-4	13	4	nt	nt
CN1CCN(CCc2nc3cc(NC(=O)COc4ccccc4)ccc3n2C)CC1	15	-17	0	-5	-5	8	129	i
CCOc1c(Cl)cc(CNCC(O)c2ccccc2)cc1OC (centres undefined)	5	11	-5	5	-7	2	117	i
COc1ccc(CCNC(=O)COC(=O)c2cccs2)cc1	3	-3	-4	4	4	-3	nt	nt
COC(=O)c1cc(NC(=O)CSc2nnc(N)s2)ccc1Cl	-20	0	-3	-14	4	3	nt	nt
CS(=O)(=O)N1CCN(c2c(Cl)cccc2[N+](=O)[O-])CC1	13	1	1	-5	4	2	nt	nt
Oc1ccc(-c2nccs2)cc1	nt	-3	nt	4	-2	3	nt	nt
Cc1cccc(CCN=c2c([N+](=O)[O-])nn(-c3ccccc3)n2O)c1	-20	13	13	-7	5	0	nt	nt
COc1ccc(NS(=O)(=O)c2cccc(C(=O)NNC(=O)c3cc(S(N)(=O)=O)ccc3OC)c2)cc1	4	3	-3	-11	12	-1	nt	nt
O=C(NC1CCCC1)c1ccc2c(c1)N(Cc1ccc(F)cc1)CCS2	-10	2	2	9	22	17	nt	nt
COc1ccc(-n2cc(-c3ccccc3)c3c(NCCCN4CCOCC4)ncnc32)cc1	-9	2	-2	16	-4	3	nt	nt
CCn1nc(NS(=O)(=O)c2ccc([N+](=O)[O-])cc2)c2cc3ccccc3nc21	-1	64*	3	-1	14	4	118	i
CC(C)Oc1ccc(/C=N/NC(N)=S)cc1	-16	-5	4	-9	3	-14	92	i
COc1ccc(S(=O)(=O)N(C)CC(=O)N2CCCCCC2)cc1OC	-1	0	2	-8	5	-9	nt	nt
COc1cc(OC)nc(NC(=O)CSc2nnc(-c3ccccc3)n2C2CCCCC2)n1	14	97*	-4	4	-2	-1	19*	i
